Values belong to the molecule of their own block, whether it stands above or below them.
Assays:
Escherichia coli K-12 [1] = experiment: Activity of purified recombinant Escherichia coli K-12 malic enzyme L310R/L404C mutant at 0.2 mM by UV-vis spectrophotometry in presence of L-malate MnCl2
Procedure, shortened: (§1)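 Screening of malic enzyme mutants with 1,2,3-triazole-containing NAD analogs as cofactor. Each analog was present at 0.2 mM, and the read-out was specific activity.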

Escherichia coli K-12 [2] = experiment: Activity of purified recombinant Escherichia coli K-12 malic enzyme L310R/L404N mutant at 0.2 mM by UV-vis spectrophotometry in presence of L-malate MnCl2; procedure, shortened: as §1
Escherichia coli K-12 [3] = experiment: Activity of purified recombinant Escherichia coli K-12 malic enzyme L310R/Q401I mutant at 0.2 mM by UV-vis spectrophotometry in presence of L-malate MnCl2; procedure, shortened: as §1
Escherichia coli K-12 [4] = experiment: Activity of purified recombinant Escherichia coli K-12 malic enzyme L310K/L404S mutant at 0.2 mM by UV-vis spectrophotometry in presence of L-malate MnCl2; procedure, shortened: as §1
Escherichia coli K-12 [5] = experiment: Activity of purified recombinant Escherichia coli K-12 malic enzyme L310R/Q401N mutant at 0.2 mM by UV-vis spectrophotometry in presence of L-malate MnCl2; procedure, shortened: as §1
Escherichia coli K-12 [6] = experiment: Activity of purified recombinant Escherichia coli K-12 malic enzyme L310R/Q401S mutant at 0.2 mM by UV-vis spectrophotometry in presence of L-malate MnCl2; procedure, shortened: as §1
Escherichia coli K-12 [7] = experiment: Activity of purified recombinant Escherichia coli K-12 malic enzyme L310K/Q401R mutant at 0.2 mM by UV-vis spectrophotometry in presence of L-malate MnCl2; procedure, shortened: as §1
Escherichia coli K-12 [8] = experiment: Activity of purified recombinant Escherichia coli K-12 malic enzyme L310K/L404S mutant at 0.2 mM by Lineweaver-Burk plot method in presence of L-malate MnCl2
Escherichia coli K-12 [9] = experiment: Ratio of Kcat to Km for purified recombinant Escherichia coli K-12 malic enzyme L310K/L404S mutant at 0.2 mM by Lineweaver-Burk plot method in presence of L-malate MnCl2
Escherichia coli K-12 [10] = experiment: Activity of purified recombinant Escherichia coli K-12 malic enzyme L310R/Q401V mutant at 0.2 mM by UV-vis spectrophotometry in presence of L-malate MnCl2; procedure, shortened: as §1
[11] = compound: Cc1ccccc1-c1cn([C@H]2O[C@@H](COP(=O)(O)OP(=O)([O-])OC[C@H]3O[C@@H]([n+]4cccc(C(N)=O)c4)[C@H](O)[C@@H]3O)[C@H](O)[C@@H]2O)nn1; experiment: (§2) Activity of purified recombinant Escherichia coli K-12 malic enzyme at 0.2 mM by Lineweaver-Burk plot method in presence of L-malate MnCl2
[12] = compound: NC(=O)c1ccc[n+]([C@@H]2O[C@H](COP(=O)([O-])OP(=O)(O)OC[C@@H]3O[C@H](n4cnc5c(N)ncnc54)[C@@H](O)[C@H]3O)[C@@H](O)[C@H]2O)c1; experiment: as §2
[13] = compound: NC(=O)c1ccc[n+]([C@@H]2O[C@H](COP(=O)([O-])OP(=O)(O)OC[C@@H]3O[C@H](n4cc(-c5ccccc5)nn4)[C@@H](O)[C@H]3O)[C@@H](O)[C@H]2O)c1; experiment: as §2
[14] = compound: NC(=O)c1ccc[n+]([C@@H]2O[C@H](COP(=O)([O-])OP(=O)(O)OC[C@@H]3O[C@H](n4cc(-c5cccc6ccccc56)nn4)[C@@H](O)[C@H]3O)[C@@H](O)[C@H]2O)c1; experiment: as §2
[15] = compound: Cc1ccccc1-c1cn([C@H]2O[C@@H](COP(=O)(O)OP(=O)([O-])OC[C@H]3O[C@@H]([n+]4cccc(C(N)=O)c4)[C@H](O)[C@@H]3O)[C@H](O)[C@@H]2O)nn1; experiment: (§3) Ratio of Kcat to Km for purified recombinant Escherichia coli K-12 malic enzyme at 0.2 mM by Lineweaver-Burk plot method in presence of L-malate MnCl2
[16] = compound: NC(=O)c1ccc[n+]([C@@H]2O[C@H](COP(=O)([O-])OP(=O)(O)OC[C@@H]3O[C@H](n4cnc5c(N)ncnc54)[C@@H](O)[C@H]3O)[C@@H](O)[C@H]2O)c1; experiment: as §3
[17] = compound: NC(=O)c1ccc[n+]([C@@H]2O[C@H](COP(=O)([O-])OP(=O)(O)OC[C@@H]3O[C@H](n4cc(-c5ccccc5)nn4)[C@@H](O)[C@H]3O)[C@@H](O)[C@H]2O)c1; experiment: as §3
[18] = compound: NC(=O)c1ccc[n+]([C@@H]2O[C@H](COP(=O)([O-])OP(=O)(O)OC[C@@H]3O[C@H](n4cc(-c5cccc6ccccc56)nn4)[C@@H](O)[C@H]3O)[C@@H](O)[C@H]2O)c1; experiment: as §3

Molecule: NC(=O)c1ccc[n+]([C@@H]2O[C@H](COP(=O)([O-])OP(=O)(O)OC[C@@H]3O[C@H](n4cc(-c5ccccc5)nn4)[C@@H](O)[C@H]3O)[C@@H](O)[C@H]2O)c1
Km (Escherichia coli K-12 [8]): 2500 µM | kcat (Escherichia coli K-12 [8]): 16.4 s⁻¹ | kcat/Km (Escherichia coli K-12 [9]): 6700 M⁻¹ s⁻¹

Molecule: NC(=O)c1ccc[n+]([C@@H]2O[C@H](COP(=O)([O-])OP(=O)(O)OC[C@@H]3O[C@H](n4cc(C(=O)O)nn4)[C@@H](O)[C@H]3O)[C@@H](O)[C@H]2O)c1
Activity (Escherichia coli K-12 [4]): 0.17 U/mg | Activity (Escherichia coli K-12 [7]): 2.1 U/mg

B1: NAD-dependent malic enzyme (Escherichia coli (strain K12)), P26616 (protein)
chain: MEPKTKKQRSLYIPYAGPVLLEFPLLNKGSAFSMEERRNFNLLGLLPEVVETIEEQAERAWIQYQGFKTEIDKHIYLRNIQDTNETLFYRLVNNHLDEMMPVIYTPTVGAACERFSEIYRRSRGVFISYQNRHNMDDILQNVPNHNIKVIVVTDGERILGLGDQGIGGMGIPIGKLSLYTACGGISPAYTLPVVLDVGTNNQQLLNDPLYMGWRNPRITDDEYYEFVDEFIQAVKQRWPDVLLQFEDFAQKNAMPLLNRYRNEICSFNDDIQGTAAVTVGTLIAASRAAGGQLSEKKIVFLGAGSAGCGIAEMIISQTQREGLSEEAARQKVFMVDRFGLLTDKMPNLLPFQTKLVQKRENLSDWDTDSDVLSLLDVVRNVKPDILIGVSGQTGLFTEEIIREMHKHCPRPIVMPLSNPTSRVEATPQDIIAWTEGNALVATGSPFNPVVWKDKIYPIAQCNNAFIFPGIGLGVIASGASRITDEMLMSASETLAQYSPLVLNGEGMVLPELKDIQKVSRAIAFAVGKMAQQQGVAVKTSAEALQQAIDDNFWQAEYRDYRRTSI
Km [11]: 1600 µM | kcat [11]: 10 s⁻¹ | Km [12]: 280 µM | kcat [12]: 103 s⁻¹ | Km [13]: 2900 µM | kcat [13]: 7.5 s⁻¹ | Km [14]: 1800 µM | kcat [14]: 4.6 s⁻¹ | kcat/Km [15]: 6300 M⁻¹ s⁻¹ | kcat/Km [16]: 369000 M⁻¹ s⁻¹ | kcat/Km [17]: 2600 M⁻¹ s⁻¹ | kcat/Km [18]: 2600 M⁻¹ s⁻¹

Second part, the molecule after the results:

Activity (Escherichia coli K-12 [1]): 0.51 U/mg | Activity (Escherichia coli K-12 [2]): 0.51 U/mg | Activity (Escherichia coli K-12 [3]): 0.98 U/mg | Activity (Escherichia coli K-12 [4]): 1.6 U/mg | Activity (Escherichia coli K-12 [5]): 0.43 U/mg | Activity (Escherichia coli K-12 [6]): 0.43 U/mg | Activity (Escherichia coli K-12 [7]): 4.3 U/mg
Molecule: COc1ccc(-c2cn([C@H]3O[C@@H](COP(=O)(O)OP(=O)([O-])OC[C@H]4O[C@@H]([n+]5cccc(C(N)=O)c5)[C@H](O)[C@@H]4O)[C@H](O)[C@@H]3O)nn2)cc1

Km (Escherichia coli K-12 [8]): 4100 µM | kcat (Escherichia coli K-12 [8]): 33.7 s⁻¹ | kcat/Km (Escherichia coli K-12 [9]): 8200 M⁻¹ s⁻¹
Molecule: NC(=O)c1ccc[n+]([C@@H]2O[C@H](COP(=O)([O-])OP(=O)(O)OC[C@@H]3O[C@H](n4cnc5c(N)ncnc54)[C@@H](O)[C@H]3O)[C@@H](O)[C@H]2O)c1

Km (Escherichia coli K-12 [8]): 1100 µM | kcat (Escherichia coli K-12 [8]): 86.7 s⁻¹ | kcat/Km (Escherichia coli K-12 [9]): 78800 M⁻¹ s⁻¹
Molecule: Cc1ccccc1-c1cn([C@H]2O[C@@H](COP(=O)(O)OP(=O)([O-])OC[C@H]3O[C@@H]([n+]4cccc(C(N)=O)c4)[C@H](O)[C@@H]3O)[C@H](O)[C@@H]2O)nn1

Activity (Escherichia coli K-12 [1]): 0.36 U/mg | Km (Escherichia coli K-12 [8]): 1000 µM | kcat (Escherichia coli K-12 [8]): 68.6 s⁻¹ | Activity (Escherichia coli K-12 [2]): 0.47 U/mg | Activity (Escherichia coli K-12 [10]): 0.53 U/mg | kcat/Km (Escherichia coli K-12 [9]): 68600 M⁻¹ s⁻¹ | Activity (Escherichia coli K-12 [4]): 10.5 U/mg | Activity (Escherichia coli K-12 [5]): 0.32 U/mg | Activity (Escherichia coli K-12 [7]): 2.3 U/mg
Molecule: NC(=O)c1ccc[n+]([C@@H]2O[C@H](COP(=O)([O-])OP(=O)(O)OC[C@@H]3O[C@H](n4cc(-c5cccc6ccccc56)nn4)[C@@H](O)[C@H]3O)[C@@H](O)[C@H]2O)c1
